Active and inactive are the calls of the source.
Legend:
[1] = target: T1, Toll-like receptor 9 (Homo sapiens) (UniProt Q9NR96); assay: Induction of TLR9-mediated human B cell proliferation assessed as [3H]thymidine uptake after 56 hrs by scintillation counting
T1 sequence (whole entry): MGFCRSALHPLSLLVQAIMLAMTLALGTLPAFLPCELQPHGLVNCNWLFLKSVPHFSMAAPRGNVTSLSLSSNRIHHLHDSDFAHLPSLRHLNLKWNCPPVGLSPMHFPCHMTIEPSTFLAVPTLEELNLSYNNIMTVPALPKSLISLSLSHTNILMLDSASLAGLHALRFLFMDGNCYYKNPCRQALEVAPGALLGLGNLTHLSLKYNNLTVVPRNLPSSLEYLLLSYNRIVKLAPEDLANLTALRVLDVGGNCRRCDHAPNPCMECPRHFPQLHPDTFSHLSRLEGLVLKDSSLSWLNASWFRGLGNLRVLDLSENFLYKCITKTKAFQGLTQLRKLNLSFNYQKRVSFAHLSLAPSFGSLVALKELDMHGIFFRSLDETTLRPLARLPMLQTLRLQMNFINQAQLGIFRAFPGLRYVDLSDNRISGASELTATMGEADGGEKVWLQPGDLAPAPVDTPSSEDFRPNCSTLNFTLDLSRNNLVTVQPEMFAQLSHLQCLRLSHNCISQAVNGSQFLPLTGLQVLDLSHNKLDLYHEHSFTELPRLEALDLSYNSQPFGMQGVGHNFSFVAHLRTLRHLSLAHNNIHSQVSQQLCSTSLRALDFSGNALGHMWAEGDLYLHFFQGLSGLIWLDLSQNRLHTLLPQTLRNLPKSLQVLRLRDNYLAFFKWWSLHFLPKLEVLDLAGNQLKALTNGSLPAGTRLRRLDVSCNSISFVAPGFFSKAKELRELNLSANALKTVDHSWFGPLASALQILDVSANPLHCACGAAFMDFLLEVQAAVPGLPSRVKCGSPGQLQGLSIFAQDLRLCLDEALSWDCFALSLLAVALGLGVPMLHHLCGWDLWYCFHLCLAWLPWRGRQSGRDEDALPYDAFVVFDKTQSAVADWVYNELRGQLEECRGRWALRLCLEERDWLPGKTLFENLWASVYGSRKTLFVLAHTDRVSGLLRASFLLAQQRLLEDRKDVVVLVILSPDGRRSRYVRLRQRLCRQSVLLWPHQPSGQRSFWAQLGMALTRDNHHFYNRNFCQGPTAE
Summary of the method: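 B cells were purified from human PBMCs (healthy volunteers), about 1 × 10⁵ cells, and stimulated with various agonist concentrations for 56 h. Cells were then pulsed with 0.75 μCi [³H]-thymidine and harvested 16 h later. Incorporation was counted by scintillation and reported as cpm.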

[2] = target: T2, Toll-like receptor 9 (Mus musculus) (UniProt Q9EQU3); assay: Activation of mouse TLR9 expressed in HEK293 cells assessed as induction of NF-kappaB activity after 18 hrs by SEAP assay; format: cell-based
T2 sequence (whole entry): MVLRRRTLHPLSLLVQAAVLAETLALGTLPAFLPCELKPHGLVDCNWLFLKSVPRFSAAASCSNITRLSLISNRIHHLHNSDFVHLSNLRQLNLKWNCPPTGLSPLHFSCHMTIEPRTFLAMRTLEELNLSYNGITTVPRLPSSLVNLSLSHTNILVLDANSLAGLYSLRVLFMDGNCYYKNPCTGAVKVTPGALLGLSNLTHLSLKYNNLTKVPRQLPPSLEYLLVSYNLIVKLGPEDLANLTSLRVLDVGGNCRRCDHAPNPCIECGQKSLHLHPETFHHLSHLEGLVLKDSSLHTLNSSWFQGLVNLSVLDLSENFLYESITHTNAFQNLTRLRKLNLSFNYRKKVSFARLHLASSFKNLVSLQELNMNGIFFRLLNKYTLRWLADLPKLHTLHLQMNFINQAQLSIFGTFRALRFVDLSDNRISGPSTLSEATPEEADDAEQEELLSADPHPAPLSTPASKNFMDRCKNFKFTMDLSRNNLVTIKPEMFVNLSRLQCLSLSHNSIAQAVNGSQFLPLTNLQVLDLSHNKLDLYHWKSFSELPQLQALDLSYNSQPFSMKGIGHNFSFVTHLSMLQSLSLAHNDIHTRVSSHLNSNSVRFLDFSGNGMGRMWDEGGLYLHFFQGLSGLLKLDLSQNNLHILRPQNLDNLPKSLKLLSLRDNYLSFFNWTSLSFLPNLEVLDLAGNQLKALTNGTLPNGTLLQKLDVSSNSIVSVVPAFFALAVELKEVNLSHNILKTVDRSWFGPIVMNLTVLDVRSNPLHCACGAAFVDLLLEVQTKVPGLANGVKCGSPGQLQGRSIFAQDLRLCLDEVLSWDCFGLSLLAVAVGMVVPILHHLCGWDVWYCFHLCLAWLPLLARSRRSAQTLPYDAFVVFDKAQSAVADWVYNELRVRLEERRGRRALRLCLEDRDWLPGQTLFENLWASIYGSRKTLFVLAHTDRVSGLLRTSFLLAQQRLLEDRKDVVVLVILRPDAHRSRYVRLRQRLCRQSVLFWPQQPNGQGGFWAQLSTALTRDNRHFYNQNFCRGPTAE
Summary of the method: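 HEK293 cells stably expressing mouse TLR9 were grown in DMEM with 10% heat-inactivated FBS. At 80% confluence they were transiently transfected with a SEAP reporter plasmid (100 ng/well, lipofectamine) for 6 h. Medium was then replaced and agonists were added for 18 h. Supernatant SEAP was read with QuantiBlue substrate at 620-645 nm. Results are expressed as fold NF-κB activity over PBS control.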

[3] = target: T2, Toll-like receptor 9 (Mus musculus); assay: Induction of TLR9-mediated IL6 production in C57BL/6 mouse spleen cells after 24 hrs by ELISA; format: cell-based
Summary of the method: (§1)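 C57BL/6 mouse spleen cells were cultured with agonists at 0.1, 0.3, 1, 3 and 10 μg/mL for 24 h. Secreted IL-12 and IL-6 in the supernatants were measured by ELISA. Values are averages of triplicate wells from one representative of at least two independent experiments.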

Mus musculus = assay: Immunostimulatory activity in C57BL/6 mouse assessed as increase in serum IL12 level at 1 mg/kg, sc after 2 hrs by ELISA; format: functional, organism-based; design: dose 1 mg/kg
Summary of the method: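 Female C57BL/6 mice (n=3) received a single subcutaneous agonist dose of 1 mg/kg. Blood was taken by retro-orbital bleeding 2 h later, and serum IL-12 was measured by sandwich ELISA. Values are the mean of three mice ± SD.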

[4] = target: T2, Toll-like receptor 9 (Mus musculus); assay: Induction of TLR9-mediated IL12 production in C57BL/6 mouse spleen cells after 24 hrs by ELISA; format: cell-based; summary of the method: as §1

Measured: Activity

Cc1cn([C@H]2C[C@H](OCCn3c(=O)n(CCO)c(=O)n(CCOP(=O)(S)O[C@H]4C[C@H](n5cc(C)c(=O)[nH]c5=O)O[C@@H]4COP(=O)(S)O[C@H]4[C@@H](O)[C@H](n5ccc(N)nc5=O)O[C@@H]4COP(=O)(S)O[C@H]4C[C@H](n5cc(C)c(=O)[nH]c5=O)O[C@@H]4COP(=O)(S)O[C@H]4C[C@H](n5cc(C)c(=O)[nH]c5=O)O[C@@H]4COP(=O)(S)O[C@H]4C[C@H](n5ccc6c(=O)[nH]c(N)nc65)O[C@@H]4COP(=O)(S)O[C@H]4[C@@H](O)[C@H](n5ccc(N)nc5=O)O[C@@H]4COP(=O)(S)O[C@H]4C[C@H](n5cc(C)c(=O)[nH]c5=O)O[C@@H]4COP(=O)(S)O[C@H]4[C@@H](O)[C@H](n5cnc6c(=O)[nH]c(N)nc65)O[C@@H]4COP(=O)(S)O[C@H]4C[C@H](n5cc(C)c(=O)[nH]c5=O)O[C@@H]4COP(=O)(S)O[C@H]4[C@@H](O)[C@H](n5ccc(N)nc5=O)O[C@@H]4COP(=O)(S)O[C@H]4C[C@H](n5cc(C)c(=O)[nH]c5=O)O[C@@H]4CO)c3=O)[C@@H](COP(=O)(S)O[C@H]3[C@@H](O)[C@H](n4ccc(N)nc4=O)O[C@@H]3COP(=O)(S)O[C@H]3C[C@H](n4cc(C)c(=O)[nH]c4=O)O[C@@H]3COP(=O)(S)O[C@H]3C[C@H](n4cc(C)c(=O)[nH]c4=O)O[C@@H]3COP(=O)(S)O[C@H]3C[C@H](n4ccc5c(=O)[nH]c(N)nc54)O[C@@H]3COP(=O)(S)O[C@H]3[C@@H](O)[C@H](n4ccc(N)nc4=O)O[C@@H]3COP(=O)(S)O[C@H]3C[C@H](n4cc(C)c(=O)[nH]c4=O)O[C@@H]3COP(=O)(S)O[C@H]3[C@@H](O)[C@H](n4cnc5c(=O)[nH]c(N)nc54)O[C@@H]3COP(=O)(S)O[C@H]3C[C@H](n4cc(C)c(=O)[nH]c4=O)O[C@@H]3COP(=O)(S)O[C@H]3[C@@H](O)[C@H](n4ccc(N)nc4=O)O[C@@H]3COP(=O)(S)O[C@H]3C[C@H](n4cc(C)c(=O)[nH]c4=O)O[C@@H]3CO)O2)c(=O)[nH]c1=O (stereo not given in full)
active: [1] Dose-dependent effect | [2] Dose-dependent effect | [3] Dose-dependent effect | Mus musculus | [4] Dose-dependent effect

From ChEMBL document CHEMBL1157912, “Impact of nature and length of linker incorporated in agonists on toll-like receptor 9-mediated immune responses” (J Med Chem, 2010)
